ChEMBL document CHEMBL1147142, “Novel 3-O-glycosyl-3-demethylthiocolchicines as ligands for glycine and gamma-aminobutyric acid receptors” (J Med Chem, 2007)

Tests used:
Format in all cases: cell membranes, Membrane
[1] = Displacement of [3H]muscimol from GABAA receptor in Sprague-Dawley rat spinal cord brainstem membranes
[2] = Displacement of [3H]strychnine from glycine receptor in rat spinal cord synaptosomal membranes
How it was run: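 Rat spinal cord synaptosomal membranes (stored at -80 °C, used within 2 weeks; 0.2-0.4 mg protein per 1.2 mL) incubated 10 min at 4 °C with 2 nM [3H]strychnine plus increasing concentrations of competitor in 50 mM sodium-potassium phosphate, pH 7.1. Rapid glass-fiber filtration, 0.15 M NaCl rinse. Nonspecific binding with 0.1 mM unlabeled strychnine. Triplicate points; IC50 from mean of three independent curves.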

[3] = Displacement of [3H]muscimol from GABAA receptor in Sprague-Dawley rat cerebral cortex membranes

| Structure (SMILES) | IC50 [1] [µM] | IC50 [2] [µM] | IC50 [3] [µM] |
| --- | --- | --- | --- |
| COc1c(O[C@@H]2O[C@H](CN=[N+]=[N-])[C@@H](O)[C@H](O)[C@H]2O)cc2c(c1OC)-c1ccc(SC)c(=O)cc1[C@@H](NC(C)=O)CC2 | 8.2 | 4.3 | 7.8 |
| NCC(=O)O [GLYCINE] |  | 15.8 |  |
| O=C1C[C@@H]2OCC=C3CN4CC[C@]56c7ccccc7N1[C@H]5[C@H]2[C@H]3C[C@H]46 [STRYCHNINE] |  | 0.014 |  |

Further lines, results first:

| IC50 [1] [µM] | IC50 [2] [µM] | IC50 [3] [µM] | Structure (SMILES) |
| --- | --- | --- | --- |
| 8 | > 100 | 17.3 | COc1c(O[C@@H]2O[C@H](CI)[C@@H](O)[C@H](O)[C@H]2O)cc2c(c1OC)-c1ccc(SC)c(=O)cc1[C@@H](NC(C)=O)CC2 |
| 3.5 | 1.9 | 6.2 | COc1c(O[C@@H]2O[C@H](C)[C@@H](O)[C@H](O)[C@H]2O)cc2c(c1OC)-c1ccc(SC)c(=O)cc1[C@@H](NC(C)=O)CC2 |
| 2 | 1.3 | 3.8 | COc1c(O[C@@H]2O[C@H](CF)[C@@H](O)[C@H](O)[C@H]2O)cc2c(c1OC)-c1ccc(SC)c(=O)cc1[C@@H](NC(C)=O)CC2 |
| 1.9 | 1.5 | 3.4 | COc1c(O[C@@H]2O[C@H](CO)[C@@H](O)[C@H](O)[C@H]2O)cc2c(c1OC)-c1ccc(SC)c(=O)cc1[C@@H](NC(C)=O)CC2 [THIOCOLCHICOSIDE] |
